For assay [1], the target named is Adenosine 5'-monophosphoramidase HINT1 (Homo sapiens, UniProt P49773). Description: Non-competitive inhibition of human HinT1 using tryptamine 5'-adenosine phosphoramidate as substrate compound pre-incubated for 30 secs prior substrate addition measured for 2 mins by Dixon plot analysis. The procedure, abridged:
(§1)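 Phosphoramidase assay on fluorogenic tryptamine 5'-adenosine phosphoramidate (TpAd), ecHinT or hHint1 enzyme. Enzyme pre-incubated with inhibitor 30 s at 25 °C, then substrate added. Hydrolysis followed as fluorescence rise (excitation 280 nm, emission 360 nm) over 2 min. HEPES buffer pH 7.2, 25 °C; Ki derived from rates versus concentration.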

The nature of assay [2]: Non-competitive inhibition of Escherichia coli HinT using tryptamine 5'-adenosine phosphoramidate as substrate compound pre-incubated for 30 secs prior substrate addition measured for 2 mins by Dixon plot analysis. The procedure, abridged:
as §1

Assay [3] relates to Escherichia coli. Nature of the assay: Inhibition of HinT in Escherichia coli BW25113 assessed as impaired growth at 100 uM after 40 hrs in presence of D,L-alanine as sole carbon source.
Assay [4] concerns Escherichia coli. Nature of the assay: Growth inhibition of Escherichia coli BW25113 at 100 uM after 40 hrs in presence of glucose as sole carbon source. The format is functional, organism-based.

Calls of active or inactive are those of the source. The rule behind the calls is not given here.

One may read the Ki as a dissociation constant, usually derived from enzyme kinetics or from competition with a known ligand. Read a high Ki as a looser hold on the target. In the case of `Nc1ncnc2c1ncn2[C@@H]1O[C@H](COC(=O)CCc2c[nH]c3ccccc23)[C@@H](O)[C@H]1O`, the Ki in assay [1] was found to be 400 µM; in assay [2], 375 µM.
Take `Cc1cn([C@H]2C[C@H](N)[C@@H](COC(=O)NCCc3c[nH]c4ccccc34)O2)c(=O)[nH]c1=O`: the inhibition entry in the assay on Escherichia coli [3] is “Active”. In addition, the Ki in assay [1] is 139 µM; in assay [2] it was 122 µM. In addition, the “growth inhibition (GI)” value with Escherichia coli [4] was “inactive”.
Consider `Cc1cn([C@H]2C[C@H](N=[N+]=[N-])[C@@H](COC(=O)NCCc3c[nH]c4ccccc34)O2)c(=O)[nH]c1=O`, for which the Ki in assay [1] worked out at 715 µM; in assay [2], 565 µM.
Consider `Nc1ncnc2c1ncn2[C@@H]1O[C@H](COC(=O)NCCc2c[nH]c3ccccc23)[C@@H](O)[C@H]1O`, for which, in the assay with Escherichia coli [3], the inhibition entry is “Active”. Also, the Ki in assay [1] came out at 103 µM; in assay [2], 73 µM. In addition, the “growth inhibition (GI)” value in the assay with Escherichia coli [4] is “inactive”.
With `Nc1nc2c(ncn2[C@@H]2O[C@H](COC(=O)NCCc3c[nH]c4ccccc34)[C@@H](O)[C@H]2O)c(=O)[nH]1`, in the assay on Escherichia coli [3], the inhibition result is “Active”. Besides, the values for the Ki in assay [1] and in assay [2] were 34 µM and 42 µM, respectively. The “growth inhibition (GI)” value in the assay with Escherichia coli [4] is “inactive”.
For the compound `Nc1ncnc2c1ncn2[C@@H]1O[C@H](COC(=O)CCCc2c[nH]c3ccccc23)[C@@H](O)[C@H]1O`, the figures for the Ki in assay [1] and in assay [2] were 457 µM and 393 µM, respectively.

Source of the values: ChEMBL document CHEMBL1933064, “Synthesis and evaluation of potential inhibitors of human and Escherichia coli histidine triad nucleotide binding proteins” (Bioorg Med Chem Lett, 2012).
